Source: paper PMC3086613 (Theranostics, 2011)

How the values were obtained:
[1] = system: PC-3 tumor-bearing nude mice; assay: Small animal microPET imaging, ROI-derived radioactivity accumulation; assay type: in vivo; conditions: 3.7 MBq i.v.; PC-3 tumor-bearing mice; n = 3/group
Outline: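 Male athymic nude mice carried PC-3 xenografts (5 × 10^6 cells s.c., front flank; 100–300 mm3 after 3–4 weeks). Under isoflurane, ~3.7 MBq (100 μCi) radiotracer was given via tail vein. Five-minute static scans were taken at 30 min, 1 h and 2 h (2D OSEM, no attenuation or scatter correction). ROIs on decay-corrected coronal images gave %ID/g, assuming 1 g/mL; n = 3/group.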

PC-3 cells [2] = assay: Cell washout; assay type: cell-based, human; conditions: 37 °C, serum-free medium devoid of radioactivity
Outline: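 PC-3 cells were seeded at 1 × 10^5 per well overnight, PBS-rinsed, then loaded with ~0.5 μCi/well radiotracer in triplicate for 2 h at 37 °C. After a PBS wash they were re-incubated in serum-free medium. At 0, 15, 30, 60 and 120 min, cells were PBS-washed and lysed in 0.1 M NaOH. Retained activity was gamma-counted as percent added radioactivity.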

PC-3 cells [3] = assay: Cell uptake of 18F-labeled BBN peptides; assay type: cell-based, human; conditions: for PC-3 cell uptake peak value (percent added radioactivity): 37 °C, 15 min, n = 3, mean ± SD; for Cell uptake at 37 °C versus 4 °C: PC-3 cells
Outline: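 PC-3 cells (F-12K, 10% FBS, 37 °C, 5% CO2) were seeded at 1 × 10^5 per well overnight, washed three times with PBS, and given ~0.5 μCi/well radiotracer in triplicate at 37 °C. At 15, 30, 60 and 120 min, cells were rinsed with PBS and lysed with 0.1 M NaOH. Lysate activity was gamma-counted and expressed as percent added radioactivity.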

Substance	Activity accumulation in non-target organs on PET images (in words) [1]	Tumor uptake on PET images (in words) [1]	Washout rate from PC-3 cells (PC-3 cells [2])	PC-3 cell uptake peak value (percent added radioactivity) (PC-3 cells [3])	Cell uptake at 37 °C versus 4 °C (PC-3 cells [3])
18F-FP-FQWAVGHL-NHEt [^18F-FP-ATBBN]	rapid and prominent activity accumulation in the liver and intestines	almost no tumor uptake			
18F-FP- GGGRDN-FQWAVGHLM-NHEt [^18F-FP-MATBBN]			Much faster washout rate	0.3 ± 0.07%	no significant difference
18F-FP-Aca-QWAVGHLM-NH2 [^18F-FP-AGBBN]	very high liver, bile and intestinal uptake	some tumor accumulation			
18F-FP- GGGRDN-QWAVGHLM-NH2 [^18F-FP-MAGBBN]			slower washout	1.2 ± 0.07%	2 fold
